# Results published in ChEMBL document CHEMBL4346670, “Discovery of Novel Janus Kinase (JAK) and Histone Deacetylase (HDAC) Dual Inhibitors for the Treatment of Hematological Malignancies” (J Med Chem, 2019).
# Columns and labels:
# [1] = biological target: Histone deacetylase; experiment: Inhibition of HDAC in human HeLa nuclear extract using Boc-Lys(acetyl)-AMC as substrate preincubated for 5 mins followed by substrate addition and measured after 30 mins by fluorescence assay; type: cell-based
# [2] = biological target: T1, Protein deacetylase HDAC6 (Homo sapiens, UniProt Q9UBN7); experiment: Inhibition of HDAC6 (unknown origin) using Boc-Lys(acetyl)-AMC as substrate preincubated for 5 mins followed by substrate addition and measured after 30 mins by fluorescence assay
# T1 sequence (Q9UBN7 whole entry): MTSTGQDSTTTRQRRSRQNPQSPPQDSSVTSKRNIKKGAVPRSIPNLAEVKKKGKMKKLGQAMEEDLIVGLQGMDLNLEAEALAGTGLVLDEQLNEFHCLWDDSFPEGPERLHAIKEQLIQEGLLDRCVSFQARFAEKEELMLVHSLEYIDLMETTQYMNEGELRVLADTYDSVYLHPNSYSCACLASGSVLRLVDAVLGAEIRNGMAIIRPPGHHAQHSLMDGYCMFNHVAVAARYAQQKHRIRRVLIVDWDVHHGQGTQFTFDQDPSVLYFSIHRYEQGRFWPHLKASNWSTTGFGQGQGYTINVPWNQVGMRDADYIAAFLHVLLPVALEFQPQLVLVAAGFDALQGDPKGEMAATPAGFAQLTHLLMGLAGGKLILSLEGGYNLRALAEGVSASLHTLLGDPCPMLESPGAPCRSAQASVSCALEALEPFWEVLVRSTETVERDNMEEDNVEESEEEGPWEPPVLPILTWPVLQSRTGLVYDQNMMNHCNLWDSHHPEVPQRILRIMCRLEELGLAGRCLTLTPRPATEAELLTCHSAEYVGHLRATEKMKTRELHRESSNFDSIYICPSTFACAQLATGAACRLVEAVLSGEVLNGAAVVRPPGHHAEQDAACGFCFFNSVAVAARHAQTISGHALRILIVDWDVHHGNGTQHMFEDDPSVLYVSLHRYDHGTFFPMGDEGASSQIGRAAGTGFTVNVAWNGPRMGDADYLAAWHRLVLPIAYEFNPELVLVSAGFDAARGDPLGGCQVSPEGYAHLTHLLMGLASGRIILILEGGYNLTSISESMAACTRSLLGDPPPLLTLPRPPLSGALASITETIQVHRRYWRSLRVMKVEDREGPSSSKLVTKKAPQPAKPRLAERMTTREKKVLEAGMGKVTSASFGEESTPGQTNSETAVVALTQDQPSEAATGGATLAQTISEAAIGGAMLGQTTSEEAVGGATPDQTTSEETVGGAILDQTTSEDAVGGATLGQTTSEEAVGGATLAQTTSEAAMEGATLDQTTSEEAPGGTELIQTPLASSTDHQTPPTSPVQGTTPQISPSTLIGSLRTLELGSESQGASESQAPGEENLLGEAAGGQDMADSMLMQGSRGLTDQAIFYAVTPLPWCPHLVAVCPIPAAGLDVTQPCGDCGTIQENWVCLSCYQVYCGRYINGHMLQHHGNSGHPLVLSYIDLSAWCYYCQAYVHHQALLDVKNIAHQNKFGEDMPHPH
# [3] = biological target: T2, Histone deacetylase 8 (Homo sapiens, UniProt Q9BY41); experiment: Inhibition of HDAC8 (unknown origin) using Boc-Lys(trifluoroacetyl)-AMC as substrate preincubated for 5 mins followed by substrate addition and measured after 30 mins by fluorescence assay
# T2 sequence (Q9BY41 whole entry): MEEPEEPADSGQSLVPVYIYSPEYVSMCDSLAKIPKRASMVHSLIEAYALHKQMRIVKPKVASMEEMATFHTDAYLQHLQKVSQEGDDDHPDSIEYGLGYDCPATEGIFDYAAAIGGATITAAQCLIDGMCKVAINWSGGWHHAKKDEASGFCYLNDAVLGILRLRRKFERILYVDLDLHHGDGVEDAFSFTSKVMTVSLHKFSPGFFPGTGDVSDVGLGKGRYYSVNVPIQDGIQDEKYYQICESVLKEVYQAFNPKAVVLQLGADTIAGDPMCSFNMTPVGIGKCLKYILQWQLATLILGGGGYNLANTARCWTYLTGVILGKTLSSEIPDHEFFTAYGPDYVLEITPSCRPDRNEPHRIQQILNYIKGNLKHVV
# [4] = biological target: Tyrosine-protein kinase JAK2 (Homo sapiens, UniProt O60674); experiment: Inhibition of recombinant human JAK2 using Ulight-CAGAGAIETDKEYYTVKD as substrate measured after 60 mins by LANCE assay
# Chain of Tyrosine-protein kinase JAK2 (O60674 whole entry): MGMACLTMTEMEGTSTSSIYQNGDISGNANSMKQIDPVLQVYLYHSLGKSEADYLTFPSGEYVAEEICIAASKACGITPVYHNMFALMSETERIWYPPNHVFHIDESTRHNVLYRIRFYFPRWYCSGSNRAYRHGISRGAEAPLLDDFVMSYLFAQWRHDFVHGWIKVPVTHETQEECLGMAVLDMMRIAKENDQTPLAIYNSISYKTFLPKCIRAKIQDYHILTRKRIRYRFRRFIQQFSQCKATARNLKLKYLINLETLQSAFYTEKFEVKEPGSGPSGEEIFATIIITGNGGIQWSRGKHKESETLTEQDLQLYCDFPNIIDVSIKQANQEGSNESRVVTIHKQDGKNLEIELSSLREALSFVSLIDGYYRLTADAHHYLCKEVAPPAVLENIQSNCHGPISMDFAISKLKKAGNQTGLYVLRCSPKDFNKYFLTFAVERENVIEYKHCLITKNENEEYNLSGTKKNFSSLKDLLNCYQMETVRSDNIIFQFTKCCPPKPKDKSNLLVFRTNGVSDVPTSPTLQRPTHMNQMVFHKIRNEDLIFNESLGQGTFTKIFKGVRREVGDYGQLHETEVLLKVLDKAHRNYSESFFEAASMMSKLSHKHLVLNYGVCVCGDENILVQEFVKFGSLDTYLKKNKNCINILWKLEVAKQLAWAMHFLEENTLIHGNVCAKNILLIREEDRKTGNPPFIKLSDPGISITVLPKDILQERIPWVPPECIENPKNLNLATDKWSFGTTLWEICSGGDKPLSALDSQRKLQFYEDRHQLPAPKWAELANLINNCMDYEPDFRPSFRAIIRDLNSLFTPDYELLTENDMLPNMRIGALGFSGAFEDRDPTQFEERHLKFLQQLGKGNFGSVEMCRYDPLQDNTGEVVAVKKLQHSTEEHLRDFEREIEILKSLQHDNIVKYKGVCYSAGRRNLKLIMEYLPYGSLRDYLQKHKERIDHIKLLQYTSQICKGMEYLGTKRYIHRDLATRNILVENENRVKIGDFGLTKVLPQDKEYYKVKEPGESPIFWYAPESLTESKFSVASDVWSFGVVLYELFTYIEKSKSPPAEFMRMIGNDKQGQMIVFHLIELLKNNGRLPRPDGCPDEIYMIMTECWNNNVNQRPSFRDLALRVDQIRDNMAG
# [5] = biological target: Histone deacetylase 2 (Homo sapiens, UniProt Q92769); experiment: Inhibition of HDAC2 (unknown origin) using Boc-Lys(acetyl)-AMC as substrate preincubated for 5 mins followed by substrate addition and measured after 30 mins by fluorescence assay
# Chain of Histone deacetylase 2 (Q92769 whole entry): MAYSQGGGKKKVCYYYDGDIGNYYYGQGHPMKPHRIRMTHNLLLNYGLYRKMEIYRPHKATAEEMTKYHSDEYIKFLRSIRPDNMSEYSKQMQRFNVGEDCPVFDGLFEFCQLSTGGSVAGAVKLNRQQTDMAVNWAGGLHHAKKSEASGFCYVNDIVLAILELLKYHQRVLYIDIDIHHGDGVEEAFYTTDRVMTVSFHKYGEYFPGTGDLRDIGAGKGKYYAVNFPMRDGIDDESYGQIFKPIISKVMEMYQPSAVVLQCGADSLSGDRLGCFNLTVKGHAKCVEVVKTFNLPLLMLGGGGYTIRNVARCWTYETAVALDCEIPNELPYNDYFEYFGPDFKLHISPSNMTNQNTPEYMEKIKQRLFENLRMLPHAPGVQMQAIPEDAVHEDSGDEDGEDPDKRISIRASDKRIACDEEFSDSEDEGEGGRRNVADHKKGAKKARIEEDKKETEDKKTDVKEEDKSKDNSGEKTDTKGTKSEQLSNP
# [6] = system: Jurkat; experiment: Antiproliferative activity against human Jurkat cells assessed as reduction in cell viability after 48 hrs by MTT assay; type: functional, cell-based
# [7] = system: K562; experiment: Antiproliferative activity against human K562 cells assessed as reduction in cell viability after 48 hrs by MTT assay; type: functional, cell-based; conditions: K562, 48 h
# [8] = system: MOLT-4; experiment: Antiproliferative activity against human MOLT4 cells assessed as reduction in cell viability after 48 hrs by MTT assay; type: functional, cell-based; conditions: MOLT-4, 48 h
# In short: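 Cells kept in RPMI1640 with 10% FBS at 37 °C, 5% CO2. Seeded and grown for 12 h, then exposed to a range of compound concentrations for 48 h. 0.5% MTT added for 4 h, formazan dissolved in DMSO, absorbance read at 570 nm.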
# [9] = system: HEL; experiment: Antiproliferative activity against HEL cells harboring JAK2 V617F mutant assessed as reduction in cell viability after 48 hrs by MTT assay; type: functional, cell-based; conditions: Homo sapiens
# [10] = biological target: Tyrosine-protein kinase JAK1 (Homo sapiens, UniProt P23458); experiment: Inhibition of recombinant human JAK1 using Ulight-CAGAGAIETDKEYYTVKD as substrate measured after 60 mins by LANCE assay
# Chain of Tyrosine-protein kinase JAK1 (P23458 whole entry): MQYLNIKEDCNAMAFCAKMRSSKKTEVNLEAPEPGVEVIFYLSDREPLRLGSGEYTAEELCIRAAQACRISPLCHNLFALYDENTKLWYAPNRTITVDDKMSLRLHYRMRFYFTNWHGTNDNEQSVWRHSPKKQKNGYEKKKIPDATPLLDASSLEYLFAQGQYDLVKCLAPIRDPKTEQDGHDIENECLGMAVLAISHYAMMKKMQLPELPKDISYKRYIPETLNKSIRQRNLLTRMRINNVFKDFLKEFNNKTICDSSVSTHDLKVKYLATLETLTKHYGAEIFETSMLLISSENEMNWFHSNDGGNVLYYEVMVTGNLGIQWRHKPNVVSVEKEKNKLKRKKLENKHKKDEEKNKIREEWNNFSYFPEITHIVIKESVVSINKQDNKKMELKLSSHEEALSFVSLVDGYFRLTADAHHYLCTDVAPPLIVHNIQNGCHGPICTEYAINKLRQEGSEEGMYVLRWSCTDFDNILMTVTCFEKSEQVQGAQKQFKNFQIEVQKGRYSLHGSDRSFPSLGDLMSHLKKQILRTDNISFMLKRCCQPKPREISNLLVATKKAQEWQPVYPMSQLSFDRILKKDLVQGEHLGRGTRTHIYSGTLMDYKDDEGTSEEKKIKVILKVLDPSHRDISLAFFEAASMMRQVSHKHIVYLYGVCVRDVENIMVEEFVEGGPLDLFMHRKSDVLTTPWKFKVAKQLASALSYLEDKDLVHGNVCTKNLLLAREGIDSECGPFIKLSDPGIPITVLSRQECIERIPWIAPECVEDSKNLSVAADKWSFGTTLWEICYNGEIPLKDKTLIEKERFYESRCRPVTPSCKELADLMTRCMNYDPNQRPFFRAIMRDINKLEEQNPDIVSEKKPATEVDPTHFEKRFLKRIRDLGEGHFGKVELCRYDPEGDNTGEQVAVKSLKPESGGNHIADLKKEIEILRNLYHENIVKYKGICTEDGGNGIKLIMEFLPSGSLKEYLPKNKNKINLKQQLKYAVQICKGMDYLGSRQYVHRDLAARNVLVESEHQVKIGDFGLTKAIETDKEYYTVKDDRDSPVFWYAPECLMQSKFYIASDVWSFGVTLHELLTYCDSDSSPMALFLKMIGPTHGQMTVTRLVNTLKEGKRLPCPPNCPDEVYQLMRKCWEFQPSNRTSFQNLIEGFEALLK
# In short: (§1)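 Human recombinant JAK enzyme assays run by a contract lab. IC50 was taken from a non-linear curve fit, with all parameters allowed to float. Assays were run in replicate (n>2) and reported as mean ± SD.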
# [11] = biological target: Non-receptor tyrosine-protein kinase TYK2 (Homo sapiens, UniProt P29597); experiment: Inhibition of recombinant human TYK2 using Ulight-CAGAGAIETDKEYYTVKD as substrate measured after 60 mins by LANCE assay; in short: as §1
# Chain of Non-receptor tyrosine-protein kinase TYK2 (P29597 whole entry): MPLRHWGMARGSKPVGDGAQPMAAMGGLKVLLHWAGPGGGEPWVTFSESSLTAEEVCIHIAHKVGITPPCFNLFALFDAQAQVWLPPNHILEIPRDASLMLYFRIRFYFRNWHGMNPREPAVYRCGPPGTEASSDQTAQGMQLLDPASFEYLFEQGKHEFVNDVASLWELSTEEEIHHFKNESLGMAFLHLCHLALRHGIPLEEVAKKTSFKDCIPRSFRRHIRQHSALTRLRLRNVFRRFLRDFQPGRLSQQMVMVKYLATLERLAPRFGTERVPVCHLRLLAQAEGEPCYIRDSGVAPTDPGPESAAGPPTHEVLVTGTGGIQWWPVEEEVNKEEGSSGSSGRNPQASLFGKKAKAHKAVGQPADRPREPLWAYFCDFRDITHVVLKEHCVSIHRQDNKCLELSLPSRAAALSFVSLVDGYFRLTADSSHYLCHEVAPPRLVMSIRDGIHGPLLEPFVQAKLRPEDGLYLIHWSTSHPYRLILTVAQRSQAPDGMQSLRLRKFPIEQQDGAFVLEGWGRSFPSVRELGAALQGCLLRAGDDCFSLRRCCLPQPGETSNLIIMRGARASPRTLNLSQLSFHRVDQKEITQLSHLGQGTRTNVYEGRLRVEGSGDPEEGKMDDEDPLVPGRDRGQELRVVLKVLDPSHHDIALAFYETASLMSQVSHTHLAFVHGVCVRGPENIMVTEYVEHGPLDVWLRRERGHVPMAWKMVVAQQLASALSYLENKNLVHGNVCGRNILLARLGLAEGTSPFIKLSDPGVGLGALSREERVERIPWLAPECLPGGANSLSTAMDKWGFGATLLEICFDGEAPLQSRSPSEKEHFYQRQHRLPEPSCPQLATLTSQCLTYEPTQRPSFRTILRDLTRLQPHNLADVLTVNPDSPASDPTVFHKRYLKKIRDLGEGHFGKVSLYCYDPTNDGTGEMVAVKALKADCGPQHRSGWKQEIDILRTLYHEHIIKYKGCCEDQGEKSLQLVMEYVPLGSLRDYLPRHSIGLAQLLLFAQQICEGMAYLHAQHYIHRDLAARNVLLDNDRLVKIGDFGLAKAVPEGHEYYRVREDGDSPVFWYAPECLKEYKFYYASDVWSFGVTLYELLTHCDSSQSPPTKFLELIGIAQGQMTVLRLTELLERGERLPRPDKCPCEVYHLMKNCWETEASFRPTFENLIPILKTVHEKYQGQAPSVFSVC
# [12] = biological target: T3, Tyrosine-protein kinase JAK3 (Homo sapiens, UniProt P52333); experiment: Inhibition of recombinant human JAK3 using Ulight-CAGAGAIETDKEYYTVKD as substrate measured after 60 mins by LANCE assay
# T3 sequence (P52333 whole entry): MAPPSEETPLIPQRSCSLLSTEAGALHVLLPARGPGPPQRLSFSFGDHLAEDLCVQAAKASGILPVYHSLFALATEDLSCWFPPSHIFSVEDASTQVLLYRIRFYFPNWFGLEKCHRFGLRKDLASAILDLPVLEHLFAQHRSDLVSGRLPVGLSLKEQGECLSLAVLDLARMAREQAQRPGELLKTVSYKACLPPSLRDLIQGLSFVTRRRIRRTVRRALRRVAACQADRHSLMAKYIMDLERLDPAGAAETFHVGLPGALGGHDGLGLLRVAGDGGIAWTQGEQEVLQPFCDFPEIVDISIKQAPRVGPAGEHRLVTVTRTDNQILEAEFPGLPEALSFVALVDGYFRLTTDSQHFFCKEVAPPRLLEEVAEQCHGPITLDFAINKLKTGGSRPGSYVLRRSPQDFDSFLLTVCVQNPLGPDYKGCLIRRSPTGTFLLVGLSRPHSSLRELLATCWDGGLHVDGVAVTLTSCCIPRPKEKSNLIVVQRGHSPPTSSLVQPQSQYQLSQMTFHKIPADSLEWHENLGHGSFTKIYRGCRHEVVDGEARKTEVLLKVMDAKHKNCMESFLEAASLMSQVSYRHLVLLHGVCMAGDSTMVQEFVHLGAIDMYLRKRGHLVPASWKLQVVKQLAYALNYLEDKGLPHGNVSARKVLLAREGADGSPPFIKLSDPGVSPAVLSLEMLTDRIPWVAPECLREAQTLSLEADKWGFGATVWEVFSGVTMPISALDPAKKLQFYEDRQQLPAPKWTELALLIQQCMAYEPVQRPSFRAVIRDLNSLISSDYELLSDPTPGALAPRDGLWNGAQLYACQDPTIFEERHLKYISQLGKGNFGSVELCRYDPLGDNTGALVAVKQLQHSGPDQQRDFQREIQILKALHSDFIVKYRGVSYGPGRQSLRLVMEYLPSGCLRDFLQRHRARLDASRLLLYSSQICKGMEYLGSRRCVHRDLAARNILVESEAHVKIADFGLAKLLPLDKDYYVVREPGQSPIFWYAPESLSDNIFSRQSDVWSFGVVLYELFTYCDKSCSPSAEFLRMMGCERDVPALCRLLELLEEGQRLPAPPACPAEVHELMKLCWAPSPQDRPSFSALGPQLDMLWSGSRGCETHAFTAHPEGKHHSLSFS
# [13] = biological target: Histone deacetylase (Homo sapiens) (UniProt Q13547+O15379+Q9UBN7+Q92769+Q9UQL6+Q8WUI4+Q9BY41+Q96DB2+P56524+Q9UKV0+Q969S8); experiment: Potency index, ratio of SAHA IC50 to test compound IC50 for inhibition of HDAC in human HeLa cell nuclear extract; type: cell-based
# In short: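 HeLa cell nuclear extract was incubated with serial concentrations of compound for 5 min at 37 °C. Boc-Lys(acetyl)-AMC substrate was added for 30 min at 37 °C, then developer containing trypsin and TSA for 20 min. Fluorescence was read at ex 390/em 460 nm against control wells.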
IC50 [1] [µM],IC50 [2] [µM],IC50 [3] [µM],IC50 [4] [µM],IC50 [5] [µM],IC50 [6] [µM],IC50 [7] [µM],IC50 [8] [µM],IC50 [10] [µM],IC50 [11] [µM],IC50 [12] [µM],Ratio IC50 [13],Structure (SMILES),IC50 [9] [µM]
0.004,–,–,0.007,–,0.05,0.58,0.08,–,–,–,–,O=C(CCCCCn1cc(Nc2ncc(Cl)c(Nc3cccc(Cl)c3)n2)cn1)NO,0.08
0.026,–,–,0.03,–,–,–,–,–,–,–,–,CCCNc1nc(Nc2cnn(CCCCCCC(=O)NO)c2)ncc1Cl,–
0.062,0.013,0.12,0.021,0.73,–,–,–,–,–,–,–,O=C(NO)c1ccc(Cn2cc(Nc3ncc(Cl)c(Nc4ccc(F)cc4)n3)cn2)cc1,–
0.037,–,–,0.085,–,–,–,–,–,–,–,–,CNc1nc(Nc2cnn(CCCCCCC(=O)NO)c2)ncc1C(F)(F)F,–
0.104,–,–,0.036,–,–,–,–,–,–,–,–,CNc1nc(Nc2cnn(CCCCCC(=O)NO)c2)ncc1Cl,–
0.144,0.063,14.1,0.043,1,0.15,1.03,0.33,–,–,–,–,O=C(/C=C/c1ccc(Cn2cc(Nc3ncc(Cl)c(Nc4ccc(F)cc4)n3)cn2)cc1)NO,0.6
> 10,–,–,0.01,–,–,–,–,–,–,–,–,O=C(CCCn1cc(Nc2ncc(Cl)c(Nc3ccc(F)cc3)n2)cn1)NO,–
0.018,–,–,> 0.1,–,–,–,–,–,–,–,–,O=C(CCCCCCn1cc(Nc2nccc(Nc3ccc(F)cc3)n2)cn1)NO,–

# The next lines start with the compound.
Structure (SMILES),IC50 [1] [µM],IC50 [2] [µM],IC50 [3] [µM],IC50 [4] [µM],IC50 [5] [µM],IC50 [6] [µM],IC50 [7] [µM],IC50 [8] [µM],IC50 [10] [µM],IC50 [11] [µM],IC50 [12] [µM],Ratio IC50 [13],IC50 [9] [µM]
O=C(CCCCCCCn1cc(Nc2ncc(Cl)c(Nc3ccc(F)cc3)n2)cn1)NO,0.038,0.3,1.7,0.061,0.43,–,–,–,–,–,–,–,–
O=C(CCCCCCn1cc(Nc2ncc(Cl)c(Nc3ccccc3)n2)cn1)NO,0.019,–,–,0.012,–,0.09,0.42,0.16,–,–,–,–,0.18
O=C(CCCCCCn1cc(Nc2ncc(C(F)(F)F)c(Nc3ccc(F)cc3)n2)cn1)NO,0.041,–,–,> 0.1,–,–,0.48,0.24,–,–,–,–,0.42
O=C(CCCCCCn1cc(Nc2ncc(Cl)c(Nc3ccccc3Cl)n2)cn1)NO,0.01,–,–,0.046,–,0.25,0.86,0.51,–,–,–,–,0.34
O=C(CCCCCn1cc(Nc2ncc(Cl)c(Nc3ccc(F)cc3)n2)cn1)NO,0.026,–,–,0.005,–,0.06,0.42,0.12,–,–,–,–,0.15
O=C(CCCCCCn1cc(Nc2ncc(Cl)c(NC3CC3)n2)cn1)NO,0.013,–,–,–,–,0.05,0.38,0.15,0.014,0.012,0.002,–,0.08
O=C(CCCCn1cc(Nc2ncc(Cl)c(Nc3ccc(F)cc3)n2)cn1)NO,0.569,0.31,5.1,0.046,1.4,–,–,–,–,–,–,–,–
O=C(CCCCCn1cc(Nc2ncc(Cl)c(Nc3ccccc3Cl)n2)cn1)NO,0.018,–,–,0.018,–,0.31,1.81,0.63,–,–,–,–,0.43
O=C(CCCCCCn1cc(Nc2ncc(Cl)c(N3CCOCC3)n2)cn1)NO,0.037,–,–,0.02,–,0.17,0.91,0.32,–,–,–,–,0.47
O=C(CCCCCCn1cc(Nc2ncc(Cl)c(N3CCCCC3)n2)cn1)NO,0.04,–,–,0.05,–,–,–,–,0.03,0.06,0.0037,–,–
O=C(CCCCCCn1cc(Nc2ncc(F)c(Nc3ccc(F)cc3)n2)cn1)NO,0.003,–,–,> 0.1,–,–,–,–,–,–,–,> 50,–
O=C(CCn1cc(Nc2ncc(Cl)c(Nc3ccc(F)cc3)n2)cn1)NO,> 10,–,–,0.022,–,–,–,–,–,–,–,–,–
